Data taken from ChEMBL document CHEMBL4433215, “SAR Studies and Biological Characterization of a Chromen-4-one Derivative as an Anti-Trypanosoma brucei Agent” (ACS Med Chem Lett, 2019).
One block for each compound: values may come before it.

Legend:
[1] = test system: Trypanosoma brucei; assay: Antitrypanosomal activity against Trypanosoma brucei bloodstream form assessed as parasite growth inhibition at 10 uM after 72 hrs by resazurin dye-based assay relative to control; assay type: functional; details: read-out: GI
In short: (§1)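 T. brucei bloodstream forms were screened first. Compounds giving over 70% parasite growth inhibition then went to a full dose–response curve to derive EC50. Pentamidine was the reference.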

[2] = test system: Trypanosoma brucei; assay: Antitrypanosomal activity against Trypanosoma brucei bloodstream form after 72 hrs by resazurin dye-based assay relative to control; assay type: functional, organism-based; in short: as §1
[3] = Cytotoxicity against human THP1 cells by MTT assay; assay type: cell-based, THP-1
[4] = Selectivity index, ratio of CC50 for cytotoxicity against human THP1 cells to EC50 for antitrypanosomal activity against Trypanosoma brucei bloodstream form; assay type: toxicity, cell-based; details: read-out: Ratio CC50/EC50
[5] = target: T1, Voltage-gated inwardly rectifying potassium channel KCNH2 (Homo sapiens, UniProt Q12809); assay: Inhibition of human ERG at 10 uM after 2 hrs by fluorescence polarization assay
T1 sequence (Q12809 whole entry): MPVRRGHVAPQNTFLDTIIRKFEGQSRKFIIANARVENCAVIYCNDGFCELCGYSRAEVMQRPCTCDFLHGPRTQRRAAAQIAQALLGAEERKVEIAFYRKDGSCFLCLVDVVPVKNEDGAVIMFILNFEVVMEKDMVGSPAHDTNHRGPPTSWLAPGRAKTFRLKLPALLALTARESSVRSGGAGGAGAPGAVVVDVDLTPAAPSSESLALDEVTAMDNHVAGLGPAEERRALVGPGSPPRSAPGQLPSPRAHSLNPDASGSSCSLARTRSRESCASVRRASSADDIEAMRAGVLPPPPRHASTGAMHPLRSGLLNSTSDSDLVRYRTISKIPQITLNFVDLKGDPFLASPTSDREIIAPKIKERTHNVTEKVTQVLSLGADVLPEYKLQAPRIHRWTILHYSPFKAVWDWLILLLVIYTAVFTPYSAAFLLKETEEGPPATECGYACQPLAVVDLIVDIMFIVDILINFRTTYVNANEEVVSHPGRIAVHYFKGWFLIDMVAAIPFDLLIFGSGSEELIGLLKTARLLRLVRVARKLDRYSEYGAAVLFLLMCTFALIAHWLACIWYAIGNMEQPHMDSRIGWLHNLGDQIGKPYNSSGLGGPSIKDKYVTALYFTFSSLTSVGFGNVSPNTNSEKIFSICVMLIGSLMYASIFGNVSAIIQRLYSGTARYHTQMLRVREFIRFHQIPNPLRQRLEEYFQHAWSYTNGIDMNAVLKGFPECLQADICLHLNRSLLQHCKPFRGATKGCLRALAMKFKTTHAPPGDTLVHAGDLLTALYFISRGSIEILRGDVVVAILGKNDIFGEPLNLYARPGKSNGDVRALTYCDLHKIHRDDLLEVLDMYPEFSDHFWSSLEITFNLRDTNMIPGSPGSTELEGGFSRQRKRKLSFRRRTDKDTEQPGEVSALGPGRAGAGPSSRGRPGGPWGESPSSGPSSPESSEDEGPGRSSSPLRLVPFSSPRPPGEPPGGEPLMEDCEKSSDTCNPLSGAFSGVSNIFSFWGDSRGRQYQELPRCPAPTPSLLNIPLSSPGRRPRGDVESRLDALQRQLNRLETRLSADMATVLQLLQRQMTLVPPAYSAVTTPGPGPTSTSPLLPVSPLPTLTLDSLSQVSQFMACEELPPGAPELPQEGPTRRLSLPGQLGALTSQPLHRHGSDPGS
In short: (§2)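 Single-concentration screen at 10 μM within an early in vitro ADME-tox panel, covering cytotoxicity in A549 cells and hERG inhibition.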

[6] = test system: 786-0; assay: Mitochondrial toxicity in human 786-O cells at 10 uM after 6 hrs by MitoTracker Red chloromethyl-X-rosamine based assay; assay type: cell-based; details: 786-0, 6 h
[7] = Cytotoxicity against human A549 cells assessed as cell growth at 10 uM after 48 hrs by cell-titer-Glo assay relative to control; assay type: cell-based; details: read-out: Activity; in short: as §2
[8] = test system: hERG; assay: Selectivity ratio of IC50 for inhibition of human ERG to EC50 for antitrypanosomal activity against Trypanosoma brucei bloodstream form; assay type: toxicity; details: read-out: Ratio IC50/EC50
[9] = target: T2, Albumin (Homo sapiens, UniProt P02768); assay: Binding affinity to HSA assessed as monomer/HSA equilibrium binding constant at 11.25 uM by spectroflurometry; assay type: ADME; details: isolated protein
T2 sequence (P02768 whole entry): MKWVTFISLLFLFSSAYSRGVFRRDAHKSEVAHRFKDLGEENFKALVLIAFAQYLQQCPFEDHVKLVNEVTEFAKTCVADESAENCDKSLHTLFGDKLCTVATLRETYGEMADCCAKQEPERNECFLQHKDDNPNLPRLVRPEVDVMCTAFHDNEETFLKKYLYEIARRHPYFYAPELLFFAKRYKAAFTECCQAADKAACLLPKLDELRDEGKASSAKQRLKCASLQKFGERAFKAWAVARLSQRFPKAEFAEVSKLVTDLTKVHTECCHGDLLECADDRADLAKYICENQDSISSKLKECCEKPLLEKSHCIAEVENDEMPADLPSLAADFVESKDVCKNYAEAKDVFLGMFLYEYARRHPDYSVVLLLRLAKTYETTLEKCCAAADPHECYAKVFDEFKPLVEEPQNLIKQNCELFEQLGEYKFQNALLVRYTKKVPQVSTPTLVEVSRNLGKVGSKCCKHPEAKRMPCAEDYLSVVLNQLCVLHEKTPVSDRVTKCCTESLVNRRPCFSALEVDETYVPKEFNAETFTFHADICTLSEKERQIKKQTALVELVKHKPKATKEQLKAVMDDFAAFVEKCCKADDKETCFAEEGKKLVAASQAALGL
In short: (§3)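 Compound in aqueous phosphate buffer, pH 8, at 1.25 to 11.25 μM. Absorption and fluorescence emission spectra were recorded without and with human serum albumin (HSA), with HSA added stepwise. The monomer/dimer equilibrium constant was obtained by fitting the absorption data at 20 °C.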

[10] = target: T1, Voltage-gated inwardly rectifying potassium channel KCNH2; assay: Inhibition of human ERG after 2 hrs by fluorescence polarization assay
[11] = target: T2, Albumin; assay: Binding affinity to HSA assessed as emission maxima for aggregate at 1.25 uM to 11.25 uM by spectroflurometry; assay type: ADME; details: isolated protein; in short: as §3
[12] = target: T2, Albumin; assay: Binding affinity to HSA assessed as emission maxima for HSA-complexed monomer at 1.25 uM to 11.25 uM by spectroflurometry; assay type: ADME; details: isolated protein; in short: as §3
[13] = target: T3, Cytochrome P450 1A2 (Homo sapiens, UniProt P05177); assay: Inhibition of recombinant human microsomal CYP1A2 expressed in baculovirus infected BTI-TN-5B1-4 cell microsomes using CYP/Luciferin as substrate pre-incubated for 30 mins followed by NADPH regeneration mixture addition and measured after 30 mins by Promega P450-Glo assay; assay type: ADME
T3 sequence (P05177 whole entry): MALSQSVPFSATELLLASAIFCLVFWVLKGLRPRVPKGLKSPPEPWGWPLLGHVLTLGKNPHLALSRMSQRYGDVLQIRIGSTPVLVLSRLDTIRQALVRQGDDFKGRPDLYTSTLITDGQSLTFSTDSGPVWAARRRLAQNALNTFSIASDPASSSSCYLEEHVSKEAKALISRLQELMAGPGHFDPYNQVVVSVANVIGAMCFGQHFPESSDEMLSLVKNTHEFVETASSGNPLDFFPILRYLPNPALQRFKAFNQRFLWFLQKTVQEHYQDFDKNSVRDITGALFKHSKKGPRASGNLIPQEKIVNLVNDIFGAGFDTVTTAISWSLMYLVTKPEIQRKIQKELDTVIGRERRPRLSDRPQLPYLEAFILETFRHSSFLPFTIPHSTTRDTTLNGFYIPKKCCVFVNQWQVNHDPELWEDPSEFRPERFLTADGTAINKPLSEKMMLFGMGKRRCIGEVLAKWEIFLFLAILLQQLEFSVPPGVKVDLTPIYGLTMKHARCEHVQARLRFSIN

[14] = target: Cytochrome P450 2D6 (Homo sapiens, UniProt P10635); assay: Inhibition of recombinant human microsomal CYP2D6 expressed in baculovirus infected BTI-TN-5B1-4 cell microsomes using CYP/Luciferin as substrate pre-incubated for 30 mins followed by NADPH regeneration mixture addition and measured after 30 mins by Promega P450-Glo assay; assay type: ADME
Chain of Cytochrome P450 2D6 (P10635 whole entry): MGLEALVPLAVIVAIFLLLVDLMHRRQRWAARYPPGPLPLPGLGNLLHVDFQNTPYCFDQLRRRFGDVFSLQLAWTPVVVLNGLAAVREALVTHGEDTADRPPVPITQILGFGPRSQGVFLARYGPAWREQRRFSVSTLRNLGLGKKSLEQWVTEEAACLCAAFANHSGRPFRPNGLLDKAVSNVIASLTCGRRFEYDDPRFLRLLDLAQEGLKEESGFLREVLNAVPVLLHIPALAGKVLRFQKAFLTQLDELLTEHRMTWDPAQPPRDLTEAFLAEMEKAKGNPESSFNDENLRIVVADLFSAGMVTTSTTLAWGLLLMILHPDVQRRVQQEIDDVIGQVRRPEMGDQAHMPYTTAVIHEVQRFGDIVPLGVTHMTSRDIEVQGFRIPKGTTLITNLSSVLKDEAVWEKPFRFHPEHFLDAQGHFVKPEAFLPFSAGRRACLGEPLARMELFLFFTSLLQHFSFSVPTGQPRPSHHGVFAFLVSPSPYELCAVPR

[15] = target: Cytochrome P450 2C9 (Homo sapiens, UniProt P11712); assay: Inhibition of recombinant human microsomal CYP2C9 expressed in baculovirus infected BTI-TN-5B1-4 cell microsomes using CYP/Luciferin as substrate pre-incubated for 30 mins followed by NADPH regeneration mixture addition and measured after 30 mins by Promega P450-Glo assay; assay type: ADME
Chain of Cytochrome P450 2C9 (P11712 whole entry): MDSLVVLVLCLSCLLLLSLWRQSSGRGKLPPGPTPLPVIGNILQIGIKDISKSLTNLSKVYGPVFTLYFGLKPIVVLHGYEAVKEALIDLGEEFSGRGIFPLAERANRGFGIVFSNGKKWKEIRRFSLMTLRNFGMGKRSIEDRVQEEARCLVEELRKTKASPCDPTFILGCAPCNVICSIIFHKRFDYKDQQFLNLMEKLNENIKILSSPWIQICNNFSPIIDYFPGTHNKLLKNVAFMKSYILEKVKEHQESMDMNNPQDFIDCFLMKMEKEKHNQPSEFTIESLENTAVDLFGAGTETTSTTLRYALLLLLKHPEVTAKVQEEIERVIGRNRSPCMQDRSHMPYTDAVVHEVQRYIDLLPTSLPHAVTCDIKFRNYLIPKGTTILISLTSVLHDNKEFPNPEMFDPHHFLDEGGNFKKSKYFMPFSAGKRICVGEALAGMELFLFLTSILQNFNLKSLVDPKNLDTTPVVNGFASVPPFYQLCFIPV

[16] = target: Cytochrome P450 2C19 (Homo sapiens, UniProt P33261); assay: Inhibition of recombinant human microsomal CYP2C19 expressed in baculovirus infected BTI-TN-5B1-4 cell microsomes using CYP/Luciferin as substrate pre-incubated for 30 mins followed by NADPH regeneration mixture addition and measured after 30 mins by Promega P450-Glo assay; assay type: ADME
Chain of Cytochrome P450 2C19 (P33261 whole entry): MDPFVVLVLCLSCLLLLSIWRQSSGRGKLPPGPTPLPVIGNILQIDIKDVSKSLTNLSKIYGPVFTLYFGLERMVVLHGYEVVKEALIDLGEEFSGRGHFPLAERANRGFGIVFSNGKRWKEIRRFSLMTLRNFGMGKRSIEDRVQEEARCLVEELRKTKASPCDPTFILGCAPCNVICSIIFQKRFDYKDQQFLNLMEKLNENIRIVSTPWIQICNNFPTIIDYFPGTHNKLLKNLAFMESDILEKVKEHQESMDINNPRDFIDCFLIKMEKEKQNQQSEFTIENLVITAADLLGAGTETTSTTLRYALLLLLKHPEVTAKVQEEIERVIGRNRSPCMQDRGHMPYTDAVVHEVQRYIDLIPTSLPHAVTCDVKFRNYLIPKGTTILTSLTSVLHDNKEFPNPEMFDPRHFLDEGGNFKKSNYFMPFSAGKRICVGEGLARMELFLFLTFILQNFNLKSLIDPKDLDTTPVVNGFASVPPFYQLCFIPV

[17] = target: Cytochrome P450 3A4 (Homo sapiens, UniProt P08684); assay: Inhibition of recombinant human microsomal CYP3A4 expressed in baculovirus infected BTI-TN-5B1-4 cell microsomes using CYP/Luciferin as substrate pre-incubated for 30 mins followed by NADPH regeneration mixture addition and measured after 30 mins by Promega P450-Glo assay; assay type: ADME
Chain of Cytochrome P450 3A4 (P08684 whole entry): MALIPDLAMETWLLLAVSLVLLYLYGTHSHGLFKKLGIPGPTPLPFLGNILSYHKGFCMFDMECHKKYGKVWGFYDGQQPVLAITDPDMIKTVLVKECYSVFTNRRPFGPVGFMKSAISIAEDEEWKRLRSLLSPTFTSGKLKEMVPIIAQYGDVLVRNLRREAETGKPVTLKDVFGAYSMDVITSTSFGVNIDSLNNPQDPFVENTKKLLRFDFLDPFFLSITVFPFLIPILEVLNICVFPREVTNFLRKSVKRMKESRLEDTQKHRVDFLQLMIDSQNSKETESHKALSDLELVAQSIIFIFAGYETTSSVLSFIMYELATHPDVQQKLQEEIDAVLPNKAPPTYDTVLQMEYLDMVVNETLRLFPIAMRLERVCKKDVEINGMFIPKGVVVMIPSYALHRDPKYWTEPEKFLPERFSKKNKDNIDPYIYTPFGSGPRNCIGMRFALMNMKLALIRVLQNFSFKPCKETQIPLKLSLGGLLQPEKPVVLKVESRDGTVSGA

[18] = Cmax in BALB/c mouse at 1 mg/kg, iv by LC-MS/MS analysis; assay type: ADME, organism-based; design: dose 1 mg/kg, route intravenous; details: in vivo
In short: (§4)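 BALB/c mice were dosed IV at 1 mg/kg or orally at 20 mg/kg. Plasma Cmax, Tmax, total AUC and half-life were determined for each route.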

[19] = Cmax in BALB/c mouse at 20 mg/kg, po by LC-MS/MS analysis; assay type: ADME, organism-based; design: dose 20 mg/kg, route oral; details: in vivo; in short: as §4
[20] = Tmax in BALB/c mouse at 1 mg/kg, iv by LC-MS/MS analysis; assay type: ADME, organism-based; details: in vivo; in short: as §4
[21] = Tmax in BALB/c mouse at 20 mg/kg, po by LC-MS/MS analysis; assay type: ADME, organism-based; details: in vivo; in short: as §4
[22] = target: T2, Albumin; assay: Binding affinity to HSA assessed as emission maxima for free monomer at 1.25 uM to 11.25 uM by spectroflurometry; assay type: ADME; details: isolated protein; in short: as §3
[23] = Total AUC in BALB/c mouse at 1 mg/kg, iv by LC-MS/MS analysis; assay type: ADME, organism-based; design: dose 1 mg/kg, time AUCmax, route intravenous; details: in vivo; in short: as §4
[24] = Total AUC in BALB/c mouse at 20 mg/kg, po by LC-MS/MS analysis; assay type: ADME, organism-based; design: dose 20 mg/kg, time AUCmax, route oral; details: in vivo; in short: as §4
[25] = Half life in BALB/c mouse at 1 mg/kg, iv by LC-MS/MS analysis; assay type: ADME, organism-based; details: in vivo; in short: as §4
[26] = Half life in BALB/c mouse at 20 mg/kg, po by LC-MS/MS analysis; assay type: ADME, organism-based; details: in vivo; in short: as §4
[27] = target: T2, Albumin; assay: Binding affinity to HSA assessed as absorption maxima for aggregate at 1.25 uM to 11.25 uM by UV-visible spectrophotometry; assay type: ADME; details: isolated protein; in short: as §3
[28] = target: T2, Albumin; assay: Binding affinity to HSA assessed as absorption maxima for HSA-complexed monomer at 1.25 uM to 11.25 uM by UV-visible spectrophotometry; assay type: ADME; details: isolated protein; in short: as §3
[29] = Aggregation behavior in phosphate buffer at pH 8 assessed as increase in absorption spectra at 1.25 uM to 11.25 uM by UV-visible spectrophotometry; assay type: physicochemical; details: pH 8, 1.25 µM; in short: as §3
[30] = Aggregation behavior in phosphate buffer at pH 8 assessed as increase in emission spectra at 1.25 uM to 11.25 uM by spectroflurometry; assay type: physicochemical; details: pH 8, 1.25 µM; in short: as §3
[31] = Aggregation behavior in phosphate buffer at pH 8 assessed as dimerization equilibrium constant at 1.25 uM to 11.25 uM by UV-visible spectrophotometry; assay type: physicochemical; details: pH 8, 1.25 µM; in short: as §3
[32] = target: T2, Albumin; assay: Binding affinity to HSA assessed as absorption maxima for free monomer at 1.25 uM to 11.25 uM by UV-visible spectrophotometry; assay type: ADME; details: isolated protein; in short: as §3

EC50 [2]: 2.9 µM
Structure (SMILES): O=c1c(O)c(-c2ccc3c(c2)OCO3)oc2ccccc12
inhibition of growth at 10 µM [1]: 100%
CC50 [3]: 12.5 to 25 µM
selectivity ratio [4]: 4
inhibition (INH) [5]: Not Active
Activity [6]: Non-Toxic

Structure (SMILES): O=c1c(O)c(-c2ccc3c(c2)OCO3)oc2ccc(F)cc12
inhibition of growth at 10 µM [1]: 7%
CC50 [3]: 12.5 to 25 µM
inhibition (INH) [5]: Not Active
Activity [6]: Non-Toxic

EC50 [2]: 1.1 µM
Structure (SMILES): COc1ccc2c(=O)c(OC(=O)C(C)(C)C)c(-c3ccc4c(c3)OCO4)oc2c1
inhibition of growth at 10 µM [1]: 100%
CC50 [3]: > 100 µM
selectivity ratio [4]: > 92
inhibition (INH) [5]: Not Active
Activity [6]: Non-Toxic

EC50 [2]: 0.5 µM
Structure (SMILES): COc1ccc2c(=O)c(OC(=O)C(C)C)c(-c3ccc4c(c3)OCO4)oc2c1
inhibition of growth at 10 µM [1]: 98%
CC50 [3]: < 12.5 µM
selectivity ratio [4]: 24
inhibition (INH) [5]: Not Active
Activity [6]: Non-Toxic
viability at 48 h, 10 µM [7]: < 0%

EC50 [2]: 3.1 µM
Structure (SMILES): COc1ccc2c(=O)c(O)c(-c3ccc4c(c3)CCO4)oc2c1
inhibition of growth at 10 µM [1]: 100%
CC50 [3]: 25 to 50 µM
selectivity ratio [4]: 8
inhibition (INH) [5]: Not Active
Activity [6]: Non-Toxic

EC50 [2]: 0.4 µM
Structure (SMILES): Cc1ccc2c(=O)c(O)c(-c3ccc4c(c3)OCO4)oc2c1
inhibition of growth at 10 µM [1]: 99%
CC50 [3]: 12.5 to 25 µM
selectivity ratio [4]: 31
inhibition (INH) [5]: Not Active
Activity [6]: Non-Toxic

EC50 [2]: > 10 µM
Structure (SMILES): CCOc1c(-c2ccc3c(c2)OCO3)oc2cc(OC)ccc2c1=O
inhibition of growth at 10 µM [1]: 18%
CC50 [3]: 50 to 100 µM
inhibition (INH) [5]: Not Active
Activity [6]: Non-Toxic

Kb [9]: 2.5 ×10⁵ /M
Activity [11]: 560 nm
Activity [12]: 540 nm
IC50 [13]: 0.4 µM
IC50 [14]: 0.05 µM
IC50 [15]: 1.6 µM
IC50 [16]: 1.5 µM
IC50 [17]: 6 µM
Cmax [18]: 1.08 µM
Cmax [19]: 0.91 µM
Tmax [20]: 1 h
Tmax [21]: 0.5 h
Activity [22]: 475 nm
AUC [23]: 9.99 µM·h
AUC [24]: 8.65 µM·h
half-life [25]: 19.8 h
half-life [26]: 45.4 h
Activity [27]: 325 nm
Activity [28]: 360 nm
Activity [29]: Active
Activity [30]: Active
Ke [31]: 1.8 ×10⁵ /M
Activity [32]: 360 nm
Structure (SMILES): COc1ccc2c(=O)c(O)c(-c3ccc4c(c3)OCO4)oc2c1
CC50 [3]: > 100 µM
selectivity ratio [4]: 250
selectivity ratio [8]: > 250
inhibition (INH) [5]: Not Active
Activity [6]: Non-Toxic
IC50 [10]: > 100 µM

EC50 [2]: 0.3 µM
Structure (SMILES): COc1ccc2c(=O)c(OC(C)=O)c(-c3ccc4c(c3)OCO4)oc2c1
inhibition of growth at 10 µM [1]: 100%
CC50 [3]: < 12.5 µM
selectivity ratio [4]: 46
inhibition (INH) [5]: Not Active
Activity [6]: Non-Toxic

Structure (SMILES): COc1ccc2c(=O)c(OC(=O)N(C)C)c(-c3ccc4c(c3)OCO4)oc2c1
inhibition of growth at 10 µM [1]: 25%
EC50 [2]: > 10 µM
CC50 [3]: > 100 µM
inhibition (INH) [5]: Not Active
Activity [6]: Non-Toxic

Structure (SMILES): O=c1c(O)c(-c2ccc3c(c2)OCO3)oc2ccc(Br)cc12
inhibition of growth at 10 µM [1]: 38%
CC50 [3]: 12.5 to 25 µM
inhibition (INH) [5]: Not Active
Activity [6]: Non-Toxic
